Experimental data: paper PMC5116011 (The Journal of antibiotics, 2016)
Converted amounts (≈) assume the structure as drawn. Where two headings read alike, the source gives them in different places.

What was measured:
[1] = system: S. aureus -ATCC29213 (MSSA); experiment: MIC, microbroth dilution in Mueller-Hinton broth; type: cell-based; details: Staphylococcus aureus, read-out: MIC MSSA
Method in brief: (§1)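 CLSI broth microdilution in cation-adjusted Mueller-Hinton broth. Inocula were grown from MH agar colonies in MH broth, with a final inoculum of 10^5 CFU/ml. Test compound final range was 200–0.2 µg/ml, incubated 37°C for 18–20 h. MIC was the lowest concentration preventing visible growth. Runs were at least duplicate, and the mean MIC was reported.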

[2] = system: E. coli BW25113 ΔtolC derivative JW5503-1; experiment: MIC, microbroth dilution in Mueller-Hinton broth; type: cell-based, Escherichia coli; details: for MIC: Escherichia coli
E. coli BW25113 = experiment: MIC, microbroth dilution in Mueller-Hinton broth; type: cell-based, Escherichia coli; details: for MIC EC MH+BP/CCCP / MIC EC +: E. coli BW25113; for MIC EC MH+BP/CCCP: MH broth with 30 µg/ml 2,2′-bipyridyl and 50 µg/ml CCCP; for MIC EC +: with clavulanic acid (6µg/ml); for MIC: Escherichia coli, BW25113, read-out: MIC EC, E. coli BW25113, Mueller-Hinton broth (Table 2)
B. anthracis sterne = experiment: microbe, parasite or virus in culture; type: cell-based; details: Bacillus anthracis, read-out: MIC BA
P. vulgaris ATCC 33420 = experiment: MIC, microbroth dilution in Mueller-Hinton broth; type: cell-based; details: Proteus vulgaris, ATCC33420, read-out: MIC PV
B. subtilis ATCC23857 = experiment: MIC, microbroth dilution in Mueller-Hinton broth; type: cell-based; details: Bacillus subtilis, ATCC23857, read-out: MIC BS
Method in brief: as §1

S. aureus NRS 70 (MRSA) = experiment: MIC, microbroth dilution in Mueller-Hinton broth; type: cell-based; details: Staphylococcus aureus, MRSA|NRS70, read-out: MIC MRSA
Method in brief: as §1

S. pneumoniae R6 = experiment: MIC, microbroth dilution in Mueller-Hinton broth; type: cell-based; details: Streptococcus pneumoniae, R6, read-out: MIC SP
Method in brief: as §1

P. mirabilis ATCC 25933 = experiment: MIC, microbroth dilution in Mueller-Hinton broth; type: cell-based; details: Proteus mirabilis, ATCC25933, read-out: MIC PM
S. pyogenes ATCC700294 = experiment: MIC, microbroth dilution in Mueller-Hinton broth; type: cell-based; details: Streptococcus pyogenes, ATCC700294, read-out: MIC SPy
Method in brief: as §1

P. aeruginosa PA01 = experiment: MIC, microbroth dilution in Mueller-Hinton broth; type: cell-based, Pseudomonas aeruginosa; details: for MIC PA MH+BP/CCCP / MIC PA +: P. aeruginosa PA01; for MIC PA MH+BP/CCCP: MH broth with 30 µg/ml 2,2′-bipyridyl and 50 µg/ml CCCP; for MIC PA +: with clavulanic acid (6µg/ml); for MIC: Pseudomonas aeruginosa
E. faecalis ATCC33186 = experiment: MIC, microbroth dilution in Mueller-Hinton broth; type: cell-based; details: Enterococcus faecalis, ATCC33186, read-out: MIC EF
Method in brief: as §1

[3] = system: E. coli BW25113 ΔampC derivative JW4111-2; type: cell-based, Escherichia coli; details: for MIC: Escherichia coli, BW25113, read-out: MIC ECΔampC −
[4] = BW25113, read-out: MIC ECΔtolC MH
[5] = BW25113, read-out: MIC ECΔtolC MH+BP

Row | Compound | MIC [1] [µg/mL] | MIC ([2]; BW25113, read-out: MIC ECΔtolC) [µg/mL] | MIC [2, 4] [µg/mL] | MIC [2, 5] [µg/mL] | MIC ECΔtolC MH+BP/CCCP ([2]; {}) [µg/mL] | MIC EC MH+BP/CCCP (E. coli BW25113) [µg/mL] | MIC (E. coli BW25113) [µg/mL] | MIC (B. anthracis sterne) [µg/mL] | MIC (P. vulgaris ATCC 33420) [µg/mL] | MIC (B. subtilis ATCC23857) [µg/mL] | MIC (S. aureus NRS 70 (MRSA)) [µg/mL] | MIC (S. pneumoniae R6) [µg/mL] | MIC (P. mirabilis ATCC 25933) [µg/mL] | MIC (S. pyogenes ATCC700294) [µg/mL] | MIC PA MH+BP/CCCP (P. aeruginosa PA01) [µg/mL] | MIC (P. aeruginosa PA01; PA01, read-out: MIC PA) [µg/mL] | MIC (P. aeruginosa PA01; PA01, read-out: MIC PA MH) [µg/mL] | MIC (P. aeruginosa PA01; PA01, read-out: MIC PA MH+BP) [µg/mL] | MIC (P. aeruginosa PA01; PA01, read-out: MIC PA MH+CCCP) [µg/mL] | MIC (E. faecalis ATCC33186) [µg/mL] | also measured
1 | CC1(C)SC2C(NC(=O)C(NC(=O)C3=C(O)CNC3=O)c3ccccc3)C(=O)N2C1C(=O)O (stereo not shown) [Compound 2743] | 0.78 (≈ 1.64 µM) | 12.5 (≈ 26.3 µM) | 12.5 (≈ 26.3 µM) | 6.25 (≈ 13.2 µM) | 1.56 (≈ 3.29 µM) | 12.5 (≈ 26.3 µM) | 200 (≈ 422 µM) | 0.78 (≈ 1.64 µM) | 100 (≈ 211 µM) | 0.78 (≈ 1.64 µM) | 25 (≈ 52.7 µM) | < 0.2 | 3.13 (≈ 6.6 µM) | < 0.2 | 3.13 (≈ 6.6 µM) | 25 (≈ 52.7 µM) | 25 (≈ 52.7 µM) | 12.5 (≈ 26.3 µM) | 6.25 (≈ 13.2 µM) | 12.5 (≈ 26.3 µM) | MIC ECΔtolC MH+CCCP ([2]; {}): 3.13 µg/mL (≈ 6.6 µM); MIC EC + (E. coli BW25113): 12.5 µg/mL; MIC PA + (P. aeruginosa PA01): 12.5 µg/mL; MIC (P. aeruginosa PA01; PA01, read-out: MIC PA −): 25 µg/mL (≈ 52.7 µM); MIC [3]: 12.5 µg/mL (≈ 26.3 µM); MIC ECΔampC + [3]: 6.25 µg/mL
2 | CC(C)C1NC(=O)C(C(=O)NC(C(=O)NC2C(=O)N3C2SC(C)(C)C3C(=O)O)c2ccccc2)=C1O (stereo not shown) [Compound 2744] | 1.56 (≈ 3.02 µM) | 3.13 (≈ 6.06 µM) | 3.13 (≈ 6.06 µM) | 3.13 (≈ 6.06 µM) | 0.78 (≈ 1.51 µM) | 25 (≈ 48.4 µM) | 100 (≈ 194 µM) | 6.25 (≈ 12.1 µM) | 12.5 (≈ 24.2 µM) | 3.13 (≈ 6.06 µM) | 25 (≈ 48.4 µM) | 0.39 (≈ 0.755 µM) | 12.5 (≈ 24.2 µM) | 0.78 (≈ 1.51 µM) | 25 (≈ 48.4 µM) | 25 (≈ 48.4 µM) | 25 (≈ 48.4 µM) | 50 (≈ 96.8 µM) | 12.5 (≈ 24.2 µM) | 12.5 (≈ 24.2 µM) | MIC ECΔtolC MH+CCCP ([2]; {}): 1.56 µg/mL (≈ 3.02 µM); MIC EC + (E. coli BW25113): 25 µg/mL; MIC PA + (P. aeruginosa PA01): 25 µg/mL; MIC (P. aeruginosa PA01; PA01, read-out: MIC PA −): 25 µg/mL (≈ 48.4 µM); MIC ECΔampC + [3]: 12.5 µg/mL
3 | CC1(C)SC2C(NC(=O)C(NC(=O)C3=C(O)C(c4ccccc4)NC3=O)c3ccccc3)C(=O)N2C1C(=O)O (stereo not shown) [Compound 2745] | 0.78 (≈ 1.42 µM) | 3.13 (≈ 5.68 µM) | 3.13 (≈ 5.68 µM) | 1.56 (≈ 2.83 µM) | 0.78 (≈ 1.42 µM) | 12.5 (≈ 22.7 µM) | 100 (≈ 182 µM) | 6.25 (≈ 11.4 µM) | 12.5 (≈ 22.7 µM) | 3.13 (≈ 5.68 µM) | 25 (≈ 45.4 µM) | 0.39 (≈ 0.708 µM) | 3.13 (≈ 5.68 µM) | 0.78 (≈ 1.42 µM) | 12.5 (≈ 22.7 µM) | 25 (≈ 45.4 µM) | 25 (≈ 45.4 µM) | 50 (≈ 90.8 µM) | 12.5 (≈ 22.7 µM) | 12.5 (≈ 22.7 µM) | MIC ECΔtolC MH+CCCP ([2]; {}): 1.56 µg/mL (≈ 2.83 µM); MIC EC + (E. coli BW25113): 12.5 µg/mL; MIC PA + (P. aeruginosa PA01): 25 µg/mL; MIC (P. aeruginosa PA01; PA01, read-out: MIC PA −): 25 µg/mL (≈ 45.4 µM); MIC [3]: 6.25 µg/mL (≈ 11.4 µM); MIC ECΔampC + [3]: 6.25 µg/mL
4 | CC1NC(=O)C(C(=O)NC(C(=O)NC2C(=O)N3C2SC(C)(C)C3C(=O)O)c2ccccc2)=C1O (stereo not shown) [Compound 2746] | 1.56 (≈ 3.19 µM) |  |  | 6.25 (≈ 12.8 µM) | 1.56 (≈ 3.19 µM) | 12.5 (≈ 25.6 µM) | 200 (≈ 409 µM) | 1.56 (≈ 3.19 µM) | 100 (≈ 205 µM) | 3.13 (≈ 6.41 µM) | 50 (≈ 102 µM) | 0.39 (≈ 0.798 µM) | 3.13 (≈ 6.41 µM) | 0.39 (≈ 0.798 µM) | 12.5 (≈ 25.6 µM) | 50 (≈ 102 µM) | 50 (≈ 102 µM) | 50 (≈ 102 µM) | 12.5 (≈ 25.6 µM) | 25 (≈ 51.2 µM) | MIC ECΔtolC MH+CCCP ([2]; {}): 3.13 µg/mL (≈ 6.41 µM); MIC EC + (E. coli BW25113): 50 µg/mL; MIC PA + (P. aeruginosa PA01): 25 µg/mL; MIC (P. aeruginosa PA01; PA01, read-out: MIC PA −): 50 µg/mL (≈ 102 µM); MIC [3]: 50 µg/mL (≈ 102 µM); MIC ECΔampC + [3]: 25 µg/mL
5 | CC1(C)S[C@@H]2[C@H](NC(=O)C(C(=O)O)c3ccccc3)C(=O)N2[C@H]1C(=O)O (stereo partly shown) [carbenicillin, reference compound] | < 0.2 | 0.09 (≈ 0.238 µM) | 1.56 (≈ 4.12 µM) | 0.56 (≈ 1.48 µM) |  | 0.78 (≈ 2.06 µM) | 100 (≈ 264 µM) | < 0.2 | 100 (≈ 264 µM) | < 0.2 | 6.25 (≈ 16.5 µM) | < 0.2 | 1.56 (≈ 4.12 µM) | < 0.2 | 1.56 (≈ 4.12 µM) | 100 (≈ 264 µM) | 200 (≈ 529 µM) | 50 (≈ 132 µM) | 25 (≈ 66.1 µM) | 3.13 (≈ 8.27 µM) | MIC ECΔtolC MH+CCCP ([2]; E. coli BW25113 ΔtolC JW5503-1, MH broth containing 50 µg/ml CCCP): 0.78 µg/mL (≈ 2.06 µM)
